Published values collected from several papers.
Lines come from different studies, so protocols differ.
Target: Serine/threonine-protein kinase Sgk3 (SGK3, Homo sapiens, UniProt Q96BR1)
Sequence (Q96BR1 1-496, as in one of the studies): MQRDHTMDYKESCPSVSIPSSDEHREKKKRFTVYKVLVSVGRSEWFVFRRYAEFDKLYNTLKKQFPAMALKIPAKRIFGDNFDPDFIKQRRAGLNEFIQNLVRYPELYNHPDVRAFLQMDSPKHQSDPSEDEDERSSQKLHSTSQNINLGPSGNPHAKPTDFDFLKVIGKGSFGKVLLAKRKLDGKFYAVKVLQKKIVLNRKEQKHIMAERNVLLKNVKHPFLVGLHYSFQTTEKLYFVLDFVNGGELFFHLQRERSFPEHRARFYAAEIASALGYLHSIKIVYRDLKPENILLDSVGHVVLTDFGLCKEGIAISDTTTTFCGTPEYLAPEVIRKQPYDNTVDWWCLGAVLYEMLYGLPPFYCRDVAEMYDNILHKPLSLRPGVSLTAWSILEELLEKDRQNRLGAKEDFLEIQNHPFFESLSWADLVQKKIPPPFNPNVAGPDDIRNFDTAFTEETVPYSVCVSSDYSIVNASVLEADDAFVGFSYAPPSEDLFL

SMILES | read-out | mode | method | tested at | measurement | value
O=C1CCc2cc(Nc3cc(OC4CCOCC4)c([N+](=O)[O-])cc3Cl)ccc2N1 | cell-free assay | – | competition with immobilised ligand | 1 µM | remaining binding | 100%
CCOc1cc(-c2nncn2C)ccc1Nc1ncc2cc(C)nc(NCC(C)(C)C)c2n1 | enzyme activity | inhibitor | FRET | 1 µM | inhibition | < 15%
O=C(Nc1cnn(-c2csc(C(=O)NC3COC3)c2)c1)Nc1ccccc1Cl | enzyme activity | inhibitor | – | 5 µM | remaining activity | 93.8%
COc1cc2ncnc(Nc3ccc(Oc4ccccc4)c(C)c3C)c2cc1OC | enzyme activity | inhibitor | – | 1 µM | inhibition | -5%
CCN(CC)c1ccc(C2=NNC(=O)CC2C)cc1[N+](=O)[O-] (stereo not drawn) | enzyme activity | inhibitor | – | 10 µM | remaining activity | 114%
Cc1cc(NC(=O)c2cccc(S(F)(F)(F)(F)F)c2)cc(-n2ccn3nc(-c4cccnc4)cc23)c1 | cell-free assay | – | competition with immobilised ligand | 1 µM | remaining binding | 72.1%
O=C1NC(=O)c2cc(Nc3ccc(F)cc3)c(Nc3ccc(F)cc3)cc21 | cell-free assay | – | – | 0.5 µM | remaining signal | 102%
CS(=O)(=O)N1CCCC(NC(=O)[C@H](CCC2CCCCC2)NC(=O)c2ccc(CNC(=O)c3cnc4ccccn34)cc2)C1 (stereo partly drawn) | cell-free assay | – | competition with immobilised ligand | 0.1 µM | remaining binding | 74%
Oc1cccc(-c2nc(N3CCOCC3)c3oc4ncccc4c3n2)c1 | cell-free assay | – | – | 0.5 µM | remaining signal | 95.8%
CNC(=O)c1ccc(Nc2ncc(C(F)(F)F)c(NCc3nccnc3N(C)S(C)(=O)=O)n2)cc1 | cell-free assay | – | competition with immobilised ligand | 0.1 µM | remaining binding | 85%
CC(C)(O)[C@H]1CC[C@H](Nc2ccc3ncc(-c4cccc(C(F)(F)F)c4)n3n2)CC1 | enzyme activity | inhibitor | – | 1 µM | remaining activity | 95.8%
COc1cccc2c(NCc3ccccc3)nc(-n3c(N)nc4ccccc43)nc12 | target engagement in cells | inhibitor | chemoproteomics | 20 mM | inhibition | -7.6%
O=C(Nc1cnn(-c2csc(C(=O)NC3COC3)c2)c1)Nc1c(F)cccc1Cl | enzyme activity | inhibitor | – | 5 µM | remaining activity | 95.3%
Nc1ncnc2occ(-c3ccc(NC(=O)Nc4cc(C(F)(F)F)ccc4F)cc3)c12 | cell-free assay | inhibitor | – | 20 µM | remaining signal | 6.6%
CO[C@H]1CC[C@H](CNc2ccc(S(=O)(=O)NC(=O)c3ccc(N4CCN(CC5=C(c6ccc(Cl)cc6)CC(C)(C)CC5)CC4)cc3Oc3cnc4[nH]ccc4c3)cc2[N+](=O)[O-])CC1 | cell-free assay | – | competition with immobilised ligand | 1 µM | remaining binding | 99%
CS(=O)(=O)CCNCc1ccc(-c2ccc3ncnc(Nc4ccc(OCc5cccc(F)c5)c(Cl)c4)c3c2)o1 | cell-free assay | – | – | 0.5 µM | remaining signal | 102%
CNCc1ccccc1-c1csc([C@@H](C)Nc2nc(C)nc3cc(OC)c(OC)cc23)c1 | cell-free assay | – | competition with immobilised ligand | 1 µM | remaining binding | 78%
COc1cc(Cl)c(C(=O)N[C@@H](CN[C@H]2CC[C@@H](N)CC2)Cc2ccc(C#N)cc2)cc1-c1ccc(CN[C@H](C)c2ccc(C)cc2)o1 | enzyme activity | inhibitor | – | 1 µM | remaining activity | 83%
Cc1ccc(Nc2nccc(N(C)c3ccc4c(C)n(C)nc4c3)n2)cc1S(N)(=O)=O | enzyme activity | inhibitor | – | 0.3 µM | inhibition | 10%
CNc1cccc2cc(C(=O)Nc3ccc(C(=O)O)cc3)c(=O)[nH]c12 | enzyme activity | inhibitor | – | 10 µM | inhibition | -2.1%
Cc1cnc(NC2CCOCC2)nc1-n1cnc(C(=O)NC(CN)c2cc(F)cc(Cl)c2)c1 (stereo not drawn) | enzyme activity | inhibitor | radiometric | 1 µM | remaining activity | 92%
Cn1nc(C(F)(F)F)cc1-c1cnc(N2CCc3cc(S(=O)(=O)Nc4c(F)cc(Cl)cc4F)cc(N4CCCC4=O)c32)nc1 | cell-free assay | – | competition with immobilised ligand | 1 µM | remaining binding | 78%
CNC(=O)c1cc(Oc2ccc(NC(=O)Nc3ccc(Cl)c(C(F)(F)F)c3)cc2)ccn1 | enzyme activity | inhibitor | – | 10 µM | inhibition | 11%
Cc1ccc(C(=O)Nc2ccc(CN3CCN(C)CC3)c(C(F)(F)F)c2)cc1C#Cc1cnc2cccnn12 | enzyme activity | inhibitor | – | 23.5 nM | remaining activity | 70%
